Reference: ChEMBL document CHEMBL1132360, “N-Substituted (2,3-dihydro-1,4-benzodioxin-2-yl)methylamine derivatives as D(2) antagonists/5-HT(1A) partial agonists with potential as atypical antipsychotic agents” (J Med Chem, 1999)

Assays:
[1] = The compound was tested for binding affinity against MCB receptor
[2] = target: T1, Alpha-2A adrenergic receptor (Rattus norvegicus, UniProt P22909); test: The compound was tested for binding affinity against alpha-2D adrenergic receptor
T1 sequence (P22909 whole entry): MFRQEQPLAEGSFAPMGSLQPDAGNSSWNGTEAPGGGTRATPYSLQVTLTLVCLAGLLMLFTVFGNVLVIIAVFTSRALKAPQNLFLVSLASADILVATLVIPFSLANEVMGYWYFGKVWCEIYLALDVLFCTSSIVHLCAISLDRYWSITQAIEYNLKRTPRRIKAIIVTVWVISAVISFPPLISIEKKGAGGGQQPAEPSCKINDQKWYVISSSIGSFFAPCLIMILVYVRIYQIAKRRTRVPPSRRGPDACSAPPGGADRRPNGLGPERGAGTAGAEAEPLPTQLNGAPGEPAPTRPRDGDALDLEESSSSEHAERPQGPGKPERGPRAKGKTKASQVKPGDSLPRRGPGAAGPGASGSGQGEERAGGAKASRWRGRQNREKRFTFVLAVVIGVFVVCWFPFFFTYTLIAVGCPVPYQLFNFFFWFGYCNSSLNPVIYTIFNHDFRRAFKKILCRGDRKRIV

Rattus norvegicus = test: The compound was tested in vivo for induction of catalepsy in rat after ip administration; format: functional
Outline: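 Male rats (130–190 g), groups of five, injected ip with compound solution (1 mL/kg). Catalepsy assessed at three times by placing each paw on a 45 mm rubber bung; a paw held 15 s scores 1 (group maximum 20 = 100%). ED50 from percent catalepsy at the final reading, by adapted Litchfield–Wilcoxon.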

[3] = target: T2, Adrenergic receptor alpha-1 (Homo sapiens, UniProt P35348+P25100+P35368); test: Binding affinity towards Alpha-1 adrenergic receptor in human cortex membranes; format: cell membranes
T2 sequence (P35348 whole entry): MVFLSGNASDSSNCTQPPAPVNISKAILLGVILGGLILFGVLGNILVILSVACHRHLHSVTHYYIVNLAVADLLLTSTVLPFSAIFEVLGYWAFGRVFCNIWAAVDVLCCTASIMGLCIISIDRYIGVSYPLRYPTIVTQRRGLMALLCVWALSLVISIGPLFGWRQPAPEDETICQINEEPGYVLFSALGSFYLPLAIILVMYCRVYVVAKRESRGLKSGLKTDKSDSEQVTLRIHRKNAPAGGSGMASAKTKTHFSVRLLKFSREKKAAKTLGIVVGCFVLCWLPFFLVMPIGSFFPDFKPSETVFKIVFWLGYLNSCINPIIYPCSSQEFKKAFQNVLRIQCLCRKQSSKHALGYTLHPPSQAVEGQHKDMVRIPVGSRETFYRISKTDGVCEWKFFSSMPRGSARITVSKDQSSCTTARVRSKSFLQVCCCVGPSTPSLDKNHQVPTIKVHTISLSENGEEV
T2 sequence (P25100 whole entry): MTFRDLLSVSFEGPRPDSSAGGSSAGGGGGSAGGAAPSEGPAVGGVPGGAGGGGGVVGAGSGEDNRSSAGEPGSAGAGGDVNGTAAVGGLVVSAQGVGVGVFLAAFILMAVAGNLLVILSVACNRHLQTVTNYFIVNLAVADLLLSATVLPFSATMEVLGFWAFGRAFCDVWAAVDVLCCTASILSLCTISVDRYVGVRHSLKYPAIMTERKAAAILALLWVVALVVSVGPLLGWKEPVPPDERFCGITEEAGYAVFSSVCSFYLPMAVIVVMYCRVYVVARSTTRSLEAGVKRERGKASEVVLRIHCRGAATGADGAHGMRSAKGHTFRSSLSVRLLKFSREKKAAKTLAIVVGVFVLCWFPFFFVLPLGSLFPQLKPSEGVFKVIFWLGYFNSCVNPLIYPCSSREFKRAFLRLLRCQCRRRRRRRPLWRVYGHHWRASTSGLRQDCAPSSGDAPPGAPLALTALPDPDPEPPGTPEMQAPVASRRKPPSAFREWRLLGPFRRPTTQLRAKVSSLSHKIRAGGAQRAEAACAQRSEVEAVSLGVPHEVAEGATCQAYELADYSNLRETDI
T2 sequence (P35368 whole entry): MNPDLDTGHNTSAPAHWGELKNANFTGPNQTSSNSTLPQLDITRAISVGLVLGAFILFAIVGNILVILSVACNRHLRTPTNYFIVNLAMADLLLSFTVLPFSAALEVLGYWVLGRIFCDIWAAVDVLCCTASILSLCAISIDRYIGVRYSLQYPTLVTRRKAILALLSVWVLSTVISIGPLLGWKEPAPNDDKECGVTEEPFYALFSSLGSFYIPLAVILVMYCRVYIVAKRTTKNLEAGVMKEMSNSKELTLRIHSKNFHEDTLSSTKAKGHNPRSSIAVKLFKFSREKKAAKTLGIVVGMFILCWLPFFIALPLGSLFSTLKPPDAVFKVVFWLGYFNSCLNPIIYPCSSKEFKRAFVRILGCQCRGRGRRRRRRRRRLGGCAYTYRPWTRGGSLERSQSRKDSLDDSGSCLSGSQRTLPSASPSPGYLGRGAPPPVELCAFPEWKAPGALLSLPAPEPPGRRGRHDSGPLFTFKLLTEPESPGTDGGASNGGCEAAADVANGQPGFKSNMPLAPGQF

D(3) dopamine receptor = D(3) dopamine receptor (Homo sapiens, UniProt P35462); test: The compound was tested for binding affinity against human Dopamine receptor D3
[4] = target: T3, 5-hydroxytryptamine receptor 1A (Rattus norvegicus, UniProt P19327); test: Binding affinity towards 5-hydroxytryptamine 1A receptor from rat brain using [3H]-8-OH-DPAT as radioligand
T3 sequence (P19327 whole entry): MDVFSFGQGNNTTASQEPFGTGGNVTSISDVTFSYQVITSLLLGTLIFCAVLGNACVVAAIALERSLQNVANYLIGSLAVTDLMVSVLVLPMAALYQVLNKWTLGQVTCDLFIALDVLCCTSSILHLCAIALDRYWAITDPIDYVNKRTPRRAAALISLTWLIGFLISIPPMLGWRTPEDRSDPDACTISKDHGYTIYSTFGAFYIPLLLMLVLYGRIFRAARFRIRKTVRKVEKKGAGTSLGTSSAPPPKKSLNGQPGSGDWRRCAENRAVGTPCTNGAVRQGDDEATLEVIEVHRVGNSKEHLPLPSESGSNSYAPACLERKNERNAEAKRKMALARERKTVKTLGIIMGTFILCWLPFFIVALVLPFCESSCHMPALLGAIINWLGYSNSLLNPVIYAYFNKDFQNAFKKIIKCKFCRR

Mus musculus = test: Antagonistic activity against apomorphine induced climbing in the mouse after po administration; format: functional
Outline: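 Male CD1 mice (20–25 g), groups of 10, dosed po with compound or vehicle ([…]) at set times before apomorphine 0.88 mg/kg sc. Each mouse placed in an inverted open-ended wire cage; climbing scored 0–2 at 10 and 20 min after apomorphine.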

Sequence of D(3) dopamine receptor (P35462 whole entry): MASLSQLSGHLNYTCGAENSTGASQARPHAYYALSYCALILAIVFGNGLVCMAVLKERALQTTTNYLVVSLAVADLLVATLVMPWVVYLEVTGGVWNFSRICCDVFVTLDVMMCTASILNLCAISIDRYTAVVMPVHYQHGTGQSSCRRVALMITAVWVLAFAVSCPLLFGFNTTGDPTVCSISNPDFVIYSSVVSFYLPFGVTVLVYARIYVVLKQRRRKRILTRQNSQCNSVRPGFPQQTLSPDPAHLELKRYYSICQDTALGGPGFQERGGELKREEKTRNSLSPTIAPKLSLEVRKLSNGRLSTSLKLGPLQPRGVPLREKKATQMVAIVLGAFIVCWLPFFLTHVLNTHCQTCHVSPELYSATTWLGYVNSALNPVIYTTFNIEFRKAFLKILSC

COc1ccccc1N1CCC(CNCC2COc3ccc(Cl)cc3O2)CC1 (configuration not stated)
Ki [1]: > 1000 nM
Ki [2]: > 500 nM
ED50 (Rattus norvegicus): 188 mg/kg
Ki [3]: 53 nM
Ki (D(3) dopamine receptor): 1.6 nM
Ki [4]: 22 nM
ED50 (Mus musculus): 5 mg/kg
